In publication PMC13170702 (Nuclear medicine and biology, 2025):

Assay: organ radiation dose estimates, OLINDA 1.1, ICRP-60
Format: in vivo, human
Summary of the method: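 Whole-body PET-MR ran as nine scans to 214 min. Organ VOIs were drawn in AMIDE, giving decay-corrected %IA per VOI; remainder = whole body minus measured organs. TIACs came from the exponential model (EXM) in OLINDA 1.1. Per-participant organ doses used 70 kg adult male or 55 kg female models in OLINDA 1.1. Effective dose (mSv) = organ absorbed doses × ICRP-60 tissue weighting factors.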

Effective dose (whole body) (F1 (189 MBq)): 5.42 mSv
Estimated absorbed dose, Adrenals (F1 (189 MBq)): 3.89 mGy
Estimated absorbed dose, Brain (F1 (189 MBq)): 3.40 mGy
Estimated absorbed dose, Breasts (F1 (189 MBq)): 1.79 mGy
Estimated absorbed dose, Gallbladder wall (F1 (189 MBq)): 4.40 mGy
Estimated absorbed dose, Heart wall (F1 (189 MBq)): 4.25 mGy
Estimated absorbed dose, Kidneys (F1 (189 MBq)): 32.5 mGy
Estimated absorbed dose, Liver (F1 (189 MBq)): 7.85 mGy
Estimated absorbed dose, Lower large intestine wall (F1 (189 MBq)): 2.64 mGy
Estimated absorbed dose, Lungs (F1 (189 MBq)): 12.3 mGy
Estimated absorbed dose, Muscle (F1 (189 MBq)): 2.06 mGy
Estimated absorbed dose, Osteogenic cells (F1 (189 MBq)): 2.94 mGy
Estimated absorbed dose, Ovaries (F1 (189 MBq)): 2.83 mGy
Estimated absorbed dose, Pancreas (F1 (189 MBq)): 6.10 mGy
Estimated absorbed dose, Red marrow (F1 (189 MBq)): 2.15 mGy
Estimated absorbed dose, Remainder (F1 (189 MBq)): 2.62 mGy
Estimated absorbed dose, Skin (F1 (189 MBq)): 1.44 mGy
Estimated absorbed dose, Small intestine (F1 (189 MBq)): 6.06 mGy
Estimated absorbed dose, Spleen (F1 (189 MBq)): 8.87 mGy
Estimated absorbed dose, Stomach wall (F1 (189 MBq)): 2.68 mGy
Estimated absorbed dose, Thymus (F1 (189 MBq)): 7.08 mGy
Estimated absorbed dose, Thyroid (F1 (189 MBq)): 1.88 mGy
Estimated absorbed dose, Upper, lower intestine wall (F1 (189 MBq)): 3.09 mGy
Estimated absorbed dose, Urinary bladder wall (F1 (189 MBq)): 18.8 mGy
Estimated absorbed dose, Uterus (F1 (189 MBq)): 4.21 mGy
Effective dose (whole body) (F2, no voiding (355 MBq)): 10.6 mSv
Estimated absorbed dose, Adrenals (F2, no voiding (355 MBq)): 7.74 mGy
Estimated absorbed dose, Brain (F2, no voiding (355 MBq)): 5.65 mGy
Estimated absorbed dose, Breasts (F2, no voiding (355 MBq)): 2.93 mGy
Estimated absorbed dose, Gallbladder wall (F2, no voiding (355 MBq)): 7.35 mGy
Estimated absorbed dose, Heart wall (F2, no voiding (355 MBq)): 6.61 mGy
Estimated absorbed dose, Kidneys (F2, no voiding (355 MBq)): 93.4 mGy
Estimated absorbed dose, Liver (F2, no voiding (355 MBq)): 14.6 mGy
Estimated absorbed dose, Lower large intestine wall (F2, no voiding (355 MBq)): 4.26 mGy
Estimated absorbed dose, Lungs (F2, no voiding (355 MBq)): 25.5 mGy
Estimated absorbed dose, Muscle (F2, no voiding (355 MBq)): 3.45 mGy
Estimated absorbed dose, Osteogenic cells (F2, no voiding (355 MBq)): 4.69 mGy
Estimated absorbed dose, Ovaries (F2, no voiding (355 MBq)): 5.22 mGy
Estimated absorbed dose, Pancreas (F2, no voiding (355 MBq)): 7.78 mGy
Estimated absorbed dose, Red marrow (F2, no voiding (355 MBq)): 3.77 mGy
Estimated absorbed dose, Remainder (F2, no voiding (355 MBq)): 4.65 mGy
Estimated absorbed dose, Skin (F2, no voiding (355 MBq)): 2.31 mGy
Estimated absorbed dose, Small intestine (F2, no voiding (355 MBq)): 8.35 mGy
Estimated absorbed dose, Spleen (F2, no voiding (355 MBq)): 5.86 mGy
Estimated absorbed dose, Stomach wall (F2, no voiding (355 MBq)): 4.40 mGy
Estimated absorbed dose, Thymus (F2, no voiding (355 MBq)): 7.57 mGy
Estimated absorbed dose, Thyroid (F2, no voiding (355 MBq)): 17.0 mGy
Estimated absorbed dose, Upper, lower intestine wall (F2, no voiding (355 MBq)): 5.04 mGy
Estimated absorbed dose, Urinary bladder wall (F2, no voiding (355 MBq)): 32.9 mGy
Estimated absorbed dose, Uterus (F2, no voiding (355 MBq)): 47.2 mGy
Effective dose (whole body) (F3 (117 MBq)): 2.67 mSv
Estimated absorbed dose, Adrenals (F3 (117 MBq)): 2.50 mGy
Estimated absorbed dose, Brain (F3 (117 MBq)): 1.60 mGy
Estimated absorbed dose, Breasts (F3 (117 MBq)): 1.13 mGy
Estimated absorbed dose, Gallbladder wall (F3 (117 MBq)): 2.95 mGy
Estimated absorbed dose, Heart wall (F3 (117 MBq)): 2.26 mGy
Estimated absorbed dose, Kidneys (F3 (117 MBq)): 21.0 mGy
Estimated absorbed dose, Liver (F3 (117 MBq)): 5.81 mGy
Estimated absorbed dose, Lower large intestine wall (F3 (117 MBq)): 1.47 mGy
Estimated absorbed dose, Lungs (F3 (117 MBq)): 5.47 mGy
Estimated absorbed dose, Muscle (F3 (117 MBq)): 1.29 mGy
Estimated absorbed dose, Osteogenic cells (F3 (117 MBq)): 1.94 mGy
Estimated absorbed dose, Ovaries (F3 (117 MBq)): 1.63 mGy
Estimated absorbed dose, Pancreas (F3 (117 MBq)): 2.85 mGy
Estimated absorbed dose, Red marrow (F3 (117 MBq)): 1.36 mGy
Estimated absorbed dose, Remainder (F3 (117 MBq)): 1.61 mGy
Estimated absorbed dose, Skin (F3 (117 MBq)): 0.945 mGy
Estimated absorbed dose, Small intestine (F3 (117 MBq)): 3.30 mGy
Estimated absorbed dose, Spleen (F3 (117 MBq)): 3.02 mGy
Estimated absorbed dose, Stomach wall (F3 (117 MBq)): 1.68 mGy
Estimated absorbed dose, Thymus (F3 (117 MBq)): 2.23 mGy
Estimated absorbed dose, Thyroid (F3 (117 MBq)): 2.03 mGy
Estimated absorbed dose, Upper, lower intestine wall (F3 (117 MBq)): 1.91 mGy
Estimated absorbed dose, Urinary bladder wall (F3 (117 MBq)): 1.57 mGy
Estimated absorbed dose, Uterus (F3 (117 MBq)): 3.93 mGy
Effective dose (whole body) (F4 (167 MBq)): 3.90 mSv
Estimated absorbed dose, Adrenals (F4 (167 MBq)): 3.19 mGy
Estimated absorbed dose, Brain (F4 (167 MBq)): 2.79 mGy
Estimated absorbed dose, Breasts (F4 (167 MBq)): 1.47 mGy
Estimated absorbed dose, Gallbladder wall (F4 (167 MBq)): 3.08 mGy
Estimated absorbed dose, Heart wall (F4 (167 MBq)): 4.15 mGy
Estimated absorbed dose, Kidneys (F4 (167 MBq)): 28.1 mGy
Estimated absorbed dose, Liver (F4 (167 MBq)): 6.41 mGy
Estimated absorbed dose, Lower large intestine wall (F4 (167 MBq)): 2.09 mGy
Estimated absorbed dose, Lungs (F4 (167 MBq)): 9.27 mGy
Estimated absorbed dose, Muscle (F4 (167 MBq)): 1.67 mGy
Estimated absorbed dose, Osteogenic cells (F4 (167 MBq)): 2.46 mGy
Estimated absorbed dose, Ovaries (F4 (167 MBq)): 2.39 mGy
Estimated absorbed dose, Pancreas (F4 (167 MBq)): 3.95 mGy
Estimated absorbed dose, Red marrow (F4 (167 MBq)): 1.79 mGy
Estimated absorbed dose, Remainder (F4 (167 MBq)): 2.14 mGy
Estimated absorbed dose, Skin (F4 (167 MBq)): 1.19 mGy
Estimated absorbed dose, Small intestine (F4 (167 MBq)): 6.82 mGy
Estimated absorbed dose, Spleen (F4 (167 MBq)): 3.11 mGy
Estimated absorbed dose, Stomach wall (F4 (167 MBq)): 2.19 mGy
Estimated absorbed dose, Thymus (F4 (167 MBq)): 4.01 mGy
Estimated absorbed dose, Thyroid (F4 (167 MBq)): 2.31 mGy
Estimated absorbed dose, Upper, lower intestine wall (F4 (167 MBq)): 2.83 mGy
Estimated absorbed dose, Urinary bladder wall (F4 (167 MBq)): 4.93 mGy
Estimated absorbed dose, Uterus (F4 (167 MBq)): 6.49 mGy
Effective dose (whole body) (Female n=4, mean±SD): 0.0262±0.00361 mSv/MBq
Estimated dose, Adrenals (Female n=4, mean±SD): 0.0207±0.00119 mGy/MBq
Estimated dose, Brain (Female n=4, mean±SD): 0.0161±0.0018 mGy/MBq
Estimated dose, Breasts (Female n=4, mean±SD): 0.00903±0.000633 mGy/MBq
Estimated dose, Gallbladder wall (Female n=4, mean±SD): 0.0219±0.00297 mGy/MBq
Estimated dose, Heart wall (Female n=4, mean±SD): 0.0213±0.00289 mGy/MBq
Estimated dose, Kidneys (Female n=4, mean±SD): 0.196±0.0451 mGy/MBq
Estimated dose, Liver (Female n=4, mean±SD): 0.0426±0.00491 mGy/MBq
Estimated dose, Lower, large intestine wall (Female n=4, mean±SD): 0.0128±0.000858 mGy/MBq
Estimated dose, Lungs (Female n=4, mean±SD): 0.0598±0.0109 mGy/MBq
Estimated dose, Muscle (Female n=4, mean±SD): 0.0104±0.00065 mGy/MBq
Estimated dose, Osteogenic cells (Female n=4, mean±SD): 0.0150±0.00144 mGy/MBq
Estimated dose, Ovaries (Female n=4, mean±SD): 0.0145±0.000479 mGy/MBq
Estimated dose, Pancreas (Female n=4, mean±SD): 0.0256±0.00462 mGy/MBq
Estimated dose, Red marrow (Female n=4, mean±SD): 0.0111±0.000499 mGy/MBq
Estimated dose, Remainder (Female n=4, mean±SD): 0.0134±0.000535 mGy/MBq
Estimated dose, Skin (Female n=4, mean±SD): 0.00734±0.000677 mGy/MBq
Estimated dose, Small intestine (Female n=4, mean±SD): 0.0312±0.00733 mGy/MBq
Estimated dose, Spleen (Female n=4, mean±SD): 0.0270±0.0139 mGy/MBq
Estimated dose, Stomach wall (Female n=4, mean±SD): 0.0135±0.000943 mGy/MBq
Estimated dose, Thymus (Female n=4, mean±SD): 0.0255±0.00826 mGy/MBq
Estimated dose, Thyroid (Female n=4, mean±SD): 0.0223±0.0174 mGy/MBq
SMILES: COC(=O)[C@@H](N)CC(=O)Nc1ccc2c(c1)Cc1cc([18F])ccc1-2 [[^18F]RP-115, methyl N^4-(7-[^18F]fluoro-9H-fluoren-2-yl)asparaginate]
